Our source for the cytotoxicity values is ChEMBL document CHEMBL4513216, “Probing the Open Global Health Chemical Diversity Library for Multistage-Active Starting Points for Next-Generation Antimalarials” (ACS Infect Dis, 2020).

The structures appear in SMILES notation.

A short description of the data set: Toxicity liver stage against HepG2, at 10uM. The class given is cell-based. The arrangement: test concentration 10 uM, cell line HepG2-A16-CD81EGFP. Particulars: human, HepG2-A16-CD81EGFP cells; read-out: INHIBITION
In a few lines:
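Uninfected HepG2-A16-CD81EGFP cells, 3 × 10^3 per well, 1536-well, plated on prespotted compound at 10 μM final, parasite-free screening media added to match infected plates; puromycin 10 μM positive, DMSO 0.5% negative; run in parallel with 48 h PbLuc assay at 37 °C, 5% CO2; viability by CellTiter-Glo luminescence, normalized to controls.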
`O=C(NCc1cccnc1)C1=NOC2(CCN(C3CCOCC3)C2)C1` (stereo not drawn): the cytotoxicity at 10 µM was -1.63%. Regarding `O=C(c1ccccc1)N1CC[C@H]2C[C@H](c3nccs3)O[C@@H]2C1`, the cytotoxicity at 10 µM was determined as 8.39%. Next, `CCOCc1ncn2c1CN(C(=O)Nc1cccc(C)c1)CC2`: -8.92%. The value for `O=C(C1=CCCC1)N1C[C@H](Oc2cccnc2)[C@H]2OCCC[C@H]21` was -8.42%; that for `CS(=O)(=O)NC[C@]12COC[C@H]1CN(C(=O)c1ccccc1)C2` was 1.44%; that for `O=C(Nc1ccccc1)c1n[nH]c(-n2cnnc2)n1` was 9.37%.

As for `CCOCc1cccc(S(=O)(=O)Nc2ncc(C)s2)c1`, the cytotoxicity at 10 µM is 6.38%. The value for `CCCNC(=O)C(C)n1nc(-c2ccc(C)o2)cc(N)c1=O` (stereo not drawn) was -1.15%; that for `CSc1nnc(CNC(=O)Nc2ccccc2F)n1C` was 4.09%. Next, `CCCN1C[C@H](NC(=O)c2cccs2)[C@@H](c2ccc(OC)cc2)C1`: -9.96%. The value for `O=C(c1cccnc1)N1CCOC(c2ccc(-c3cncnc3)cn2)C1` (stereo not drawn) was -16%; that for `Cc1ccc(S(=O)(=O)NC(CO)CC(C)C)cc1N(C)C` (stereo not drawn) was -0.996%; that for `CC(=O)c1cccc(OCC(=O)N(CC(C)C)C2CCN(C)CC2)c1` was -17.6%. For `CN(C)C(=O)CCC[S+]([O-])Cc1ccc(F)c(F)c1` (stereo not drawn), the cytotoxicity at 10 µM came to 12.2%. The value for `CC(C)(NS(C)(=O)=O)C(=O)NCCc1csc2ccccc12` was 0.694%; that for `CC(C)CC(=O)N1Cc2ccccc2CC1C(=O)Nc1nccs1` (stereo not drawn) was -135%; that for `CC(NCCc1nccn1Cc1ccccc1)c1cccs1` (stereo not drawn) was 3.68%. The value for `C1CCC(CNC2CCCN(Cc3noc(C4CC4)n3)C2)CC1` (stereo not drawn) was -4.15%; that for `CCn1cnnc1C1CCN(C(=O)c2ccnc(N(C)C)c2)CC1` was 8.2%. Next, `CC(C)NC(=O)CCNC(=O)c1cc(F)ccc1NS(C)(=O)=O`: -4.24%; `COc1cc(F)c(S(=O)(=O)N2c3ncccc3NC(=O)C2C)cc1OC` (stereo not drawn): -1.92%; `NC(=O)NC(CC(=O)NCCc1cccc(F)c1)c1cccs1` (stereo not drawn): 1.55%. For the compound `COCc1cccc(NC(C)C(=O)N(C)Cc2ccccc2)c1` (stereo not drawn), the cytotoxicity at 10 µM is -0.42%. The value for `NC(=O)C1CCN(Cn2nc(-c3ccccc3)oc2=O)CC1` was -16.8%. Consider `Cc1n[nH]cc1CNc1ccc2c(c1)N(C(=O)OC(C)(C)C)CCC2`, for which the cytotoxicity at 10 µM is -1.97%. The value for `CC1CCN(CCNC(=O)c2cncnc2C(C)C)CC1` was -12%; that for `O=C(Cc1ccccc1)N1CCC2(CC1)CC(Nc1cnccn1)CO2` (stereo not drawn) was 5.1%; that for `CC(C)NC(=O)N1CC[C@@H]2CN(Cc3ccccc3)S(=O)(=O)[C@@H]2CC1` was 9.62%. Next, `O=C(c1ccncc1)N1CCCn2c(CN3CCCCC3)nnc2C1`: -5.77%. Next, `CCC[C@H]1CN(C2CCOCC2)C[C@@H]1NC(=O)CCCn1ccnc1`: 8.06%; `COc1ccccc1OC1CN(C(=O)C(c2ccccc2F)N(C)C)C1` (stereo not drawn): 3.91%; `O=C(CCc1nc(Cl)n[nH]1)N1C[C@H](CO)C[C@H](CN2CCCC2)C1`: 0.77%. Regarding `Cc1cc(C)n(C2CN(C(=O)Cn3c(=O)c(C)nc4ccccc43)C2)n1`, the cytotoxicity at 10 µM was -7.59%. Next, `COCCC1(C(=O)O)CCCN(CCc2ccccc2)C1` (stereo not drawn): 10.6%; `CCn1cnc(NC(=O)N2CCC(c3ccc(F)cc3)C2)n1` (stereo not drawn): 4.17%; `Cc1nc(CNc2nc(-c3ccco3)nc3c2CCNCC3)n[nH]1`: -9.08%. In the case of `C[C@@H]1CN(C(=O)C2(Cn3cccn3)CC2)CC[C@@]1(O)C1CCOCC1`, the cytotoxicity at 10 µM was 3.48%. The value for `CCCNS(=O)(=O)c1ccc(C(=O)NC(CC)c2cnn(C)c2)cc1` (stereo not drawn) was 6.1%; that for `CCc1cc(N[C@H]2CCC[C@H]2O)n2nccc2n1` was -4%; that for `Cn1cc2ncn(CCNc3cccnc3)c(=O)c2n1` was 2.52%.

For the compound `COc1ccc(C(=O)N2C[C@@H](CN3CCOCC3)[C@@H](CO)C2)c(C)c1`, the cytotoxicity at 10 µM was -13.8%. Next, `O=C(O)[C@@H]1CN(C(=O)c2ccc3[nH]nnc3c2)C[C@H]1c1cccc(F)c1`: -8.66%. The value for `O=C(c1ccc(F)c(F)c1)N1CCCC(Nc2ccc(F)cc2)C1` (stereo not drawn) was -12.1%; that for `O=S(=O)(N1CCCC1)N1CCCCC1CCc1ccccc1` (stereo not drawn) was -5.65%. Regarding `COc1cccc(N2CCN(C(=O)[C@H](O)C3CCCCC3)CC2=O)c1`, the cytotoxicity at 10 µM was -14.1%. Next, `Cc1nccnc1N1CCC2(CCCN(C3CCOCC3)C2=O)C1` (stereo not drawn): -8.8%; `Cc1cnn(C2CCCN(C(=O)Cc3ccc4c(c3)CCO4)C2)c1` (stereo not drawn): -5.83%.

Turning to `COc1c(C2CCCN2CC(=O)Nc2nc(C)cs2)c(C)nn1C` (stereo not drawn), the cytotoxicity at 10 µM was -6.76%. The value for `Cc1cccc(C(=O)N2CCCN(Cc3cnn(C)c3)CC2)n1` was -10.5%; that for `COc1cccc(-n2c(C)cc(C(=O)NS(C)(=O)=O)c2C)c1` was -6%.

Turning to `Cc1nc(CN(C)C2CCN(CCCOc3ccccc3)C2)no1` (stereo not drawn), the cytotoxicity at 10 µM is -9.26%. The value for `c1cnc(Nc2cncc(C3CCCN3)n2)cn1` (stereo not drawn) was -8.69%; that for `Cc1cc(C[C@@H]2COC[C@H]2NCc2ccc(C(F)(F)F)cc2)on1` was -18.7%. The value for `COc1c(CNCc2nnc3n2CCCCC3)c(C)nn1C` was 9.03%; that for `COCC1CN(C(=O)c2cccn2C)Cc2c1cnn2CC1CC1` (stereo not drawn) was 8.07%; that for `COCC1c2c(cnn2C)CCN1Cc1ccc(C)cc1` (stereo not drawn) was 45%.

With `CN(C)C(=O)c1nn(C)c2c1CN(Cc1ccc(F)cc1)C2`, the cytotoxicity at 10 µM is -9.88%. With `Cc1nnc([C@H]2C[C@@H]3CCN(Cc4ccc(C)o4)C[C@H]3O2)[nH]1`, the cytotoxicity at 10 µM is -2.1%. Next, `c1csc(CN2CCCC3(COCCN(Cc4c[nH]nn4)C3)C2)c1` (stereo not drawn): 5.1%.

Regarding `CCOCC1CN(S(=O)(=O)CC)Cc2cnn(CC3CC3)c21` (stereo not drawn), the cytotoxicity at 10 µM is 9.55%.

Regarding `O=c1c2sccc2nc2n1CCN(Cc1ccc(F)c(F)c1)CC2`, the cytotoxicity at 10 µM is -26%.

Consider `O=C(C1CCOCC1)N1C[C@@H]2C[C@@H](c3nc(C4CC4)cs3)O[C@@H]2C1`, for which the cytotoxicity at 10 µM was -10.1%.

Turning to `CN(Cc1ccco1)[C@@H]1CN(Cc2ccc(F)cc2)C[C@@H]2CCCO[C@@H]21`, the cytotoxicity at 10 µM worked out at 2.91%. The value for `Cn1nnc2c1C(COCc1ccccn1)CN(C(=O)c1cccs1)C2` (stereo not drawn) was -11.2%; that for `CC(C)CN1C[C@@H]2C[C@H](C(=O)NC3CCC3)[C@H](C1)O2` was 2.37%. The value for `CC(C)CN1C[C@@H]2C[C@H](C(=O)N3CCCC3)[C@H](C1)O2` was 3.17%; that for `O=S(=O)(c1cccnc1)N1C[C@H]2CC[C@@H](C1)N(Cc1ccccn1)C2` was -0.807%; that for `Cn1cc(CCC(=O)N2C[C@@H]3CC[C@H]2CN(Cc2ccccc2)C3)cn1` was -1.97%.
